# ChEMBL document CHEMBL1687826, “Flow cytometry as a tool to determine the effects of cell wall-active antibiotics on vancomycin-susceptible and -resistant Enterococcus faecalis strains” (Antimicrob Agents Chemother, 2011)
# Calls of active or inactive are those of the source. No cut-off for these calls is given here.
# Assays:
# Enterococcus faecalis [1] = assay: Antibacterial activity against vancomycin-susceptible Enterococcus faecalis JH2-2 using BHI broth by macrodilution method; type: functional
# Procedure, shortened: (§1)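 Macrodilution per CLSI in BHI broth at 37°C, with 50 μg/ml free Ca2+ for daptomycin; MIC read as lowest concentration with no growth after 1 day.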
# Enterococcus faecalis [2] = assay: Antibacterial activity against […] Enterococcus faecalis BM4316 using BHI broth by macrodilution method; type: functional; procedure, shortened: as §1
# Enterococcus faecalis [3] = assay: Antibacterial activity against […] Enterococcus faecalis BM4275 using BHI broth by macrodilution method; type: functional; procedure, shortened: as §1
# Enterococcus faecalis [4] = assay: Antibacterial activity against vancomycin-susceptible Enterococcus faecalis JH2-2 assessed as increase in cell size at 0.25 times MIC after 30 to 90 mins by flow cytometric analysis relative to control; type: functional, organism-based
# Procedure, shortened: (§2)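 10^5 CFU/ml exponential cells in BHI, 37°C, exposed to 0.25× or 1× MIC (daptomycin with 50 μg/ml free Ca2+) for 30, 60, 90 min, then diluted to ca. 10^4 CFU/ml in PBS. Flow cytometry forward scatter, log amplifiers, 5,000 events; % increase in size versus untreated control, triplicate, mean ± SD; Kruskal-Wallis then Mann-Whitney.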
# Enterococcus faecalis [5] = assay: Antibacterial activity against vancomycin-susceptible Enterococcus faecalis JH2-2 assessed as increase in cell size at 1 times MIC after 30 to 90 mins by flow cytometric analysis relative to control; type: functional, organism-based
# Procedure, shortened: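 Exponentially growing cells at 10^5 CFU/ml in BHI broth at 37°C were exposed to 0.25× or 1× MIC and sampled at 30, 60 and 90 min. Untreated controls were run alongside. Cells were diluted to ca. 10^4 CFU/ml in PBS and gated on log forward scatter for 5,000 events. Runs were in triplicate, reported as mean % size increase versus control.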
# Enterococcus faecalis [6] = assay: Antibacterial activity against […] Enterococcus faecalis BM4316 assessed as membrane potential/size ratio at 0.25 to 1 times MIC after 1 hr […]; type: functional, organism-based
# Enterococcus faecalis [7] = assay: Antibacterial activity against […] Enterococcus faecalis BM4275 assessed as membrane potential/size ratio at 0.25 to 1 times MIC after 1 hr […]; type: functional, organism-based
# Enterococcus faecalis [8] = assay: Antibacterial activity against vancomycin-susceptible Enterococcus faecalis JH2-2 assessed as decrease in bacterial count at 4 times MIC after 180 mins using BHI broth; type: functional, organism-based
# Procedure, shortened: (§3)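 Exponential-phase suspension (10^5 CFU/ml) in BHI, 37°C, exposed to 4× MIC for 180 min alongside antibiotic-free control; daptomycin medium carried 50 μg/ml free Ca2+. Survivors counted on BHI agar; value is mean difference in log10 CFU/ml with versus without antibiotic, 4 independent experiments, mean ± SD.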
# Enterococcus faecalis [9] = assay: Antibacterial activity against […] Enterococcus faecalis BM4316 assessed as decrease in bacterial count at 4 times MIC after 180 mins using BHI broth; type: functional, organism-based; procedure, shortened: as §3
# Enterococcus faecalis [10] = assay: Antibacterial activity against […] Enterococcus faecalis BM4275 assessed as decrease in bacterial count at 4 times MIC after 180 mins using BHI broth; type: functional, organism-based; procedure, shortened: as §3
# Enterococcus faecalis [11] = assay: Drug uptake in vancomycin-susceptible Enterococcus faecalis JH2-2 assessed as red-fluorescent bacteria at 1 times MIC after 1 hr by confocal microscopy
# Enterococcus faecalis [12] = assay: Drug uptake in vancomycin[…]-type Enterococcus faecalis BM4316 assessed as red-fluorescent bacteria at 1 times MIC after 1 hr by confocal microscopy
# Enterococcus faecalis [13] = assay: Drug uptake in vancomycin[…]-type Enterococcus faecalis BM4275 assessed as red-fluorescent bacteria at 1 times MIC after 1 hr by confocal microscopy
# Enterococcus faecalis [14] = assay: Antibacterial activity against vancomycin-susceptible Enterococcus faecalis JH2-2 assessed as membrane potential/size ratio at 0.25 to 1 times MIC after 1 hr by flow cytometry
# Enterococcus faecalis [15] = assay: Antibacterial activity against […] Enterococcus faecalis BM4316 assessed as dismorphic bacterial chains at 1 times MIC after 1 hr by confocal microscopy
# Enterococcus faecalis [16] = assay: Antibacterial activity against […] Enterococcus faecalis BM4275 assessed as dismorphic bacterial chains at 1 times MIC after 1 hr by confocal microscopy
# Enterococcus faecalis [17] = assay: Antibacterial activity against vancomycin-susceptible Enterococcus faecalis JH2-2 assessed as dismorphic bacterial chains at 1 times MIC after 1 hr using BacLight Live/Dead kit by confocal microscopy
# Enterococcus faecalis [18] = assay: Antibacterial activity against […] Enterococcus faecalis BM4316 assessed as increase in cell size at 0.25 times MIC after 30 to 90 mins by flow cytometric analysis relative to control; type: functional, organism-based; procedure, shortened: as §2
# Enterococcus faecalis [19] = assay: Antibacterial activity against […] Enterococcus faecalis BM4275 assessed as increase in cell size at 0.25 times MIC after 30 to 90 mins by flow cytometric analysis relative to control; type: functional, organism-based; procedure, shortened: as §2
# Enterococcus faecalis [20] = assay: Antibacterial activity against […] Enterococcus faecalis BM4316 assessed as increase in cell size at 1 times MIC after 30 to 90 mins by flow cytometric analysis relative to control; type: functional, organism-based; procedure, shortened: as §2
# Enterococcus faecalis [21] = assay: Antibacterial activity against […] Enterococcus faecalis BM4275 assessed as increase in cell size at 1 times MIC after 30 to 90 mins by flow cytometric analysis relative to control; type: functional, organism-based; procedure, shortened: as §2
# Enterococcus faecalis [22] = assay: Antibacterial activity against vancomycin-susceptible Enterococcus faecalis JH2-2 assessed as change in CFU count at 1 times MIC after 30 to 90 mins; type: functional, organism-based
# Procedure, shortened: (§4)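 Exponentially growing cells, 10^5 CFU/ml in BHI at 37°C, exposed to 1× MIC antibiotic (daptomycin medium with 50 μg/ml free Ca2+) for 30, 60 and 90 min; viable counts by enumeration on BHI agar.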
# Enterococcus faecalis [23] = assay: Antibacterial activity against […] Enterococcus faecalis BM4316 assessed as change in CFU count at 1 times MIC after 30 to 90 mins; type: functional, organism-based; procedure, shortened: as §4
# Enterococcus faecalis [24] = assay: Antibacterial activity against […] Enterococcus faecalis BM4275 assessed as change in CFU count at 1 times MIC after 30 to 90 mins; type: functional, organism-based; procedure, shortened: as §4
# Staphylococcus aureus = assay: Antibacterial activity against Staphylococcus aureus ATCC 29213 assessed as cells with altered cell wall morphology at 8 times MIC after 60 mins; type: functional
Structure (SMILES),Activity (Enterococcus faecalis [1]),Activity (Enterococcus faecalis [2]),Activity (Enterococcus faecalis [3]),Activity (Enterococcus faecalis [4]),Activity (Enterococcus faecalis [5]),Activity (Enterococcus faecalis [6]),Activity (Enterococcus faecalis [7]),Activity (Enterococcus faecalis [8]),Activity (Enterococcus faecalis [9]),Activity (Enterococcus faecalis [10]),Drug uptake (Enterococcus faecalis [11]),Drug uptake (Enterococcus faecalis [12]),Drug uptake (Enterococcus faecalis [13]),Activity (Enterococcus faecalis [14]),Activity (Enterococcus faecalis [15]),Activity (Enterococcus faecalis [16]),Activity (Enterococcus faecalis [17]),Activity (Enterococcus faecalis [18]),Activity (Enterococcus faecalis [19]),also measured
CN[C@H](CC(C)C)C(=O)N[C@H]1C(=O)N[C@@H](CC(N)=O)C(=O)N[C@H]2C(=O)N[C@H]3C(=O)N[C@H](C(=O)N[C@H](C(=O)O)c4cc(O)cc(O)c4-c4cc3ccc4O)[C@H](O)c3ccc(c(Cl)c3)Oc3cc2cc(c3O[C@@H]2O[C@H](CO)[C@@H](O)[C@H](O)[C@H]2O[C@H]2C[C@](C)(N)[C@H](O)[C@H](C)O2)Oc2ccc(cc2Cl)[C@H]1O [VANCOMYCIN],4 µg/mL,512 µg/mL,256 µg/mL,Active,Active,inactive,inactive,Active,Active,Active,Active,Active,Active,inactive,inactive,inactive,inactive,,,
CCCCCCCCCCNCCN[C@@]1(C)C[C@H](O[C@H]2[C@H](Oc3c4cc5cc3Oc3ccc(cc3Cl)[C@@H](O)[C@@H](NC(=O)[C@@H](CC(C)C)NC)C(=O)N[C@@H](CC(N)=O)C(=O)N[C@H]5C(=O)N[C@H]3C(=O)N[C@H](C(=O)N[C@H](C(=O)O)c5cc(O)c(CNCP(=O)(O)O)c(O)c5-c5cc3ccc5O)[C@H](O)c3ccc(c(Cl)c3)O4)O[C@H](CO)[C@@H](O)[C@@H]2O)O[C@@H](C)[C@H]1O [TELAVANCIN],1 µg/mL,4 µg/mL,1 µg/mL,Active,,inactive,inactive,Active,Active,Active,Active,Active,Active,inactive,inactive,inactive,inactive,Active,Active,
CCCCCCCCCC(=O)N[C@@H](Cc1c[nH]c2ccccc12)C(=O)N[C@H](CC(N)=O)C(=O)N[C@@H](CC(=O)O)C(=O)N[C@@H]1C(=O)NCC(=O)N[C@@H](CCCN)C(=O)N[C@@H](CC(=O)O)C(=O)N[C@H](C)C(=O)N[C@@H](CC(=O)O)C(=O)NCC(=O)N[C@H](CO)C(=O)N[C@@H]([C@H](C)CC(=O)O)C(=O)N[C@@H](CC(=O)c2ccccc2N)C(=O)O[C@@H]1C,2 µg/mL,2 µg/mL,2 µg/mL,Active,Active,inactive,inactive,Active,Active,Active,Active,Active,Active,inactive,Active,Active,Active,Active,Active,Activity (Enterococcus faecalis [20]): Active; Activity (Enterococcus faecalis [21]): Active; Activity (Enterococcus faecalis [22]): Active; Activity (Enterococcus faecalis [23]): Active; Activity (Enterococcus faecalis [24]): Active; Activity (Staphylococcus aureus): >90%
CN[C@H](CC(C)C)C(=O)N[C@H]1C(=O)N[C@@H](CC(N)=O)C(=O)N[C@H]2C(=O)N[C@H]3C(=O)N[C@H](C(=O)N[C@H](C(=O)O)c4cc(O)cc(O)c4-c4cc3ccc4O)[C@H](O)c3ccc(c(Cl)c3)Oc3cc2cc(c3O[C@@H]2O[C@H](CO)[C@@H](O)[C@H](O)[C@H]2O[C@H]2C[C@](C)(NCCCCNc3cc(C(F)(F)F)nc4cc(Cl)ccc34)[C@H](O)[C@H](C)O2)Oc2ccc(cc2Cl)[C@H]1O [listing 1 of 2 here],,,,,,,,,,,Active,Active,Active,,,,,,,
CN[C@H](CC(C)C)C(=O)N[C@H]1C(=O)N[C@@H](CC(N)=O)C(=O)N[C@H]2C(=O)N[C@H]3C(=O)N[C@H](C(=O)N[C@@H](C(=O)O)c4cc(O)cc(O)c4-c4cc3ccc4O)[C@H](O)c3ccc(c(Cl)c3)Oc3cc2cc(c3O[C@@H]2O[C@H](CO)[C@@H](O)[C@H](O)[C@H]2O[C@H]2C[C@](C)(NCCCCNc3cc(C(F)(F)F)nc4cc(Cl)ccc34)[C@H](O)[C@H](C)O2)Oc2ccc(cc2Cl)[C@H]1O,,,,Active,,inactive,inactive,Active,Active,Active,,,,inactive,inactive,inactive,inactive,Active,,
CN[C@H](CC(C)C)C(=O)N[C@H]1C(=O)N[C@@H](CC(N)=O)C(=O)N[C@H]2C(=O)N[C@H]3C(=O)N[C@H](C(=O)N[C@H](C(=O)O)c4cc(O)cc(O)c4-c4cc3ccc4O)[C@H](O)c3ccc(c(Cl)c3)Oc3cc2cc(c3O[C@@H]2O[C@H](CO)[C@@H](O)[C@H](O)[C@H]2O[C@H]2C[C@](C)(NCCCCNc3cc(C(F)(F)F)nc4cc(Cl)ccc34)[C@H](O)[C@H](C)O2)Oc2ccc(cc2Cl)[C@H]1O [listing 2 of 2 here],0.5 µg/mL,4 µg/mL,2 µg/mL,,,,,,,,,,,,,,,,,
